According to article PMC11052883 (Clinical Pharmacokinetics, 2024):
Several values for one entry are separate records, joined by “and”; a condition that tells them apart may be missing. Equal values may be shown once. Square brackets hold non-standard residues; d marks the D form. Peptide text beside a SMILES is read from it. * marks the point of attachment. Dolaproine = CO[C@@H]([C@@H]1CCCN1)[C@@H](C)C(=O)O; Dil = CC[C@H](C)[C@H](NC)[C@@H](CC(=O)O)OC; X1 = C[C@@H](N*)[C@@H](O)c1ccccc1; NMeV = CN[C@H](C(=O)O)C(C)C

What was measured:
[1] = system: BSEP; settings: in vitro, clinically relevant concentrations; cited from earlier work
[2] = system: OATP1B1; settings: in vitro, cited from earlier work
[3] = MMAE given as brentuximab vedotin; cited from earlier work
[4] = system: OCT1; settings: in vitro, clinically relevant concentrations; cited from earlier work
[5] = system: BCRP; settings: in vitro; cited from earlier work
[6] = Population PK analysis of five clinical studies; assay type: in vivo, human; settings: enfortumab vedotin 0.5–1.25 mg/kg
[7] = system: QTcF interval; settings: cited from earlier work; for Cmax geometric mean: EV-102, after third dose, cycle 1 day 15, 1.25 mg/kg
[8] = system: MRP2; settings: in vitro, cited from earlier work
[9] = system: OCT2; settings: in vitro, cited from earlier work
[10] = system: plasma proteins; assay: MMAE protein binding in human plasma; assay type: in vitro ADME; settings: used for unbound Cmax
[11] = system: OAT3; settings: in vitro, cited from earlier work
[12] = EV-201 clinical PK of ADC, TAb and free MMAE after enfortumab vedotin 1.25 mg/kg; assay type: in vivo, human; settings: for AUCd0–14: cycle 1, dose 3, day 15, geometric mean (%CV)
[13] = system: OATP1B3; settings: in vitro, cited from earlier work
[14] = system: QTcF interval; assay: EV-102 concentration–QTcF analysis; assay type: in vivo, human; settings: patients, third dose of enfortumab vedotin 1.25 mg/kg
[15] = system: plasma proteins; settings: 3H-MMAE, human plasma; cited from earlier work
[16] = system: OAT1; settings: in vitro, cited from earlier work
[17] = system: cytochrome P450 (CYP) 3A4; settings: background statement, no reference given; cited from earlier work
[18] = system: P-glycoprotein (P-gp); settings: in vitro, cited from earlier work
[19] = target: human ether-a-go-go–related (hERG) channel (Homo sapiens, UniProt Q12809); assay: hERG channel inhibition, whole-cell voltage clamp; assay type: cell-based
Procedure, shortened: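 In vitro hERG current by conventional whole-cell voltage clamp, with MMAE (free payload) tested at concentrations up to 100 μM. Half-maximal inhibitory concentration is estimated from the concentration–inhibition data. The comparator is the mean estimated maximum unbound plasma MMAE concentration in patients after a third 1.25 mg/kg dose, using an unbound fraction of 0.32.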

[20] = system: CYP3A; settings: when administered as part of an ADC; cited from earlier work
[21] = Population PK: model-predicted exposures by race/ethnicity; assay type: in vivo, human; settings: for difference in exposure, lower in Asian patients: cycle 1 AUC0–28d and Cmax, Asian vs non-Asian; for geometric least square mean ratios of Cmax, AUC0–28d and Ctrough lower in Japanese than non-Japanese patients: population PK model-simulated
[22] = Population PK: effect of mild hepatic impairment on model-predicted exposures; assay type: in vivo, human; settings: mild hepatic impairment compared with normal hepatic function
[23] = system: mUC and other Nectin-4–expressing malignant solid tumors; assay: EV-101 phase I dose-escalation; assay type: in vivo, human
[24] = system: Nectin-4–expressing malignant solid tumors; assay: AGS-22M6E-11-1 phase I study; assay type: in vivo, human; settings: for median t½: observed concentrations
Procedure, shortened: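 First-in-human study in which patients received an intravenous infusion every 3 weeks at 0.6 or 1.2 mg/kg. ADC is measured as antibody carrying any amount of conjugated MMAE. Median half-life is derived from observed ADC concentrations at each dose level. Safety, tolerability and clinical response are assessed per dose cohort.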

[25] = system: locally advanced or metastatic urothelial carcinoma; assay: EV-201; assay type: in vivo, human; settings: upper three ADC Cavg exposure quartiles
[26] = system: locally advanced or metastatic urothelial carcinoma; assay: EV-301 phase III: exposure–response for overall survival; assay type: in vivo, human; settings: enfortumab vedotin range across ADC Cavg quartiles
[27] = Adverse events in pooled enfortumab vedotin 1.25 mg/kg safety group; assay type: in vivo, human; settings: for patients with grade 3 or higher TRAEs / patients with serious TRAEs: 1.25 mg/kg safety analysis group; for patients with TRAE grade 3 or higher / patients with serious TRAE: 1.25 mg/kg
Procedure, shortened: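 Pooled integrated safety dataset (N = 680) from the clinical development program. Patients received monotherapy at 1.25 mg/kg (maximum 125 mg) as a 30-min IV infusion on days 1, 8 and 15 of each 28-day cycle until progression or unacceptable toxicity. Treatment-emergent and treatment-related AEs, including serious events, were tabulated by subgroups of concomitant inhibitor use.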

[28] = clinically relevant concentrations

human ether-a-go-go–related (hERG) channel, sequence (Q12809 whole entry): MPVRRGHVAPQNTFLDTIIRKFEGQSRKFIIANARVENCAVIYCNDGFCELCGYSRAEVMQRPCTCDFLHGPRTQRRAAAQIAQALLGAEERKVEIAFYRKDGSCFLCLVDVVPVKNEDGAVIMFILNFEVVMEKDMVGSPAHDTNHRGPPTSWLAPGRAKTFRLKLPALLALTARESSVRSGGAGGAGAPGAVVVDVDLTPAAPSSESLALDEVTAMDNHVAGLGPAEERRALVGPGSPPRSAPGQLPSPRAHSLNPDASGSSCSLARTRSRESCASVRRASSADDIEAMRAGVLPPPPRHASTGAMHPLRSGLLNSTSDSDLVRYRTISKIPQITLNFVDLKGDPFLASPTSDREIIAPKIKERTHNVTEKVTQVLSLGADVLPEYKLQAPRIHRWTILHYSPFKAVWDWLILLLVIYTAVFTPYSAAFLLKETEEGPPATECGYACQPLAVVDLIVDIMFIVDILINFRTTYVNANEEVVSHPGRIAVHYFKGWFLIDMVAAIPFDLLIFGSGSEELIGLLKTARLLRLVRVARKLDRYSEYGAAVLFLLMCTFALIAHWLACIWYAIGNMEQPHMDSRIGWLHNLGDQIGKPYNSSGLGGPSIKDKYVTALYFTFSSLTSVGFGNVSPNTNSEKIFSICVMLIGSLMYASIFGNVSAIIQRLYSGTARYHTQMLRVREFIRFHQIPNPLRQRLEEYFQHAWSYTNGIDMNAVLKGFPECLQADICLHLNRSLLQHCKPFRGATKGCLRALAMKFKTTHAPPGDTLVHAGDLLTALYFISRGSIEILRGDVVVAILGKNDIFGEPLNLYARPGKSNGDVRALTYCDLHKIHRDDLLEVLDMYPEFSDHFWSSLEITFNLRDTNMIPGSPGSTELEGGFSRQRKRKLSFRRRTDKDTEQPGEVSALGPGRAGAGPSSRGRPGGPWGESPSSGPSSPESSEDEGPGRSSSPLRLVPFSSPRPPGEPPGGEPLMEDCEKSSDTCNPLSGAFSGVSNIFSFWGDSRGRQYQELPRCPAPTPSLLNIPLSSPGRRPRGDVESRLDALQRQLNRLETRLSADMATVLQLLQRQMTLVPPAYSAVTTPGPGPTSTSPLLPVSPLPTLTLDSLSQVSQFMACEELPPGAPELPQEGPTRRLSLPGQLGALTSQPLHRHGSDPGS

For CC[C@H](C)[C@@H]([C@@H](CC(=O)N1CCC[C@H]1[C@H](OC)[C@@H](C)C(=O)N[C@H](C)[C@@H](O)c1ccccc1)OC)N(C)C(=O)[C@@H](NC(=O)[C@@H](NC)C(C)C)C(C)C [MMAE, monomethyl auristatin E] (H-[NMeV]V[Dil][Dolaproine]-X1), the “inhibitor of BSEP” value [1] is given as “not an inhibitor”, the “inhibitor of OATP1B1” value [2, 28] is given as “not an inhibitor” and the “substrate of OATP1B1” value [2] is given as “not a substrate”. For the same compound, the “share of excreted MMAE that was excreted in feces” value [3] was “approximately 72%”, the “total MMAE administered excreted in feces and urine” value [3] was “approximately 24%” and the “inhibitor of OCT1” value [4] was “not an inhibitor”. For the same compound, the “substrate of BCRP” value [5] was “not a substrate”, the mean clearance [6] was 2.11 L/h and the Cmax geometric mean [7] was 3.94 ng/mL. For the same compound, the “Predicted dQTcF interval (population mean change in QTcF), mean (SE in table)” value ([7]; at geometric mean Cmax, 1.25 mg/kg) was -3.14 ms, the “inhibitor of MRP2” value [8, 28] was “not an inhibitor” and the “substrate of MRP2” value [8] was “not a substrate”. For the same compound, the “inhibitor of OCT2” value [9, 28] was “not an inhibitor”, the “substrate of OCT2” value [9] was “not a substrate” and the unbound fraction [10] was 0.32. The “inhibitor of OAT3” value [11, 28] was “not an inhibitor”, the “substrate of OAT3” value [11] was “not a substrate” and the “Mean Cmax” value ([12]; across cycles 1 and 2, enfortumab vedotin 1.25 mg/kg) was 2.4 to 3.9 ng/mL. For the same compound, the “time to peak concentration” value ([12]; after dosing of enfortumab vedotin 1.25 mg/kg) was 2 to 3 days, the “Cmax lower than that of ADC” value ([12]; enfortumab vedotin 1.25 mg/kg) was “more than 1000 fold” and the “inhibitor of OATP1B3” value [13, 28] was “not an inhibitor”. The “substrate of OATP1B3” value [13] was “not a substrate”, the “mean estimate of maximum unbound MMAE concentration” value [14] was 0.002 μM and 1.26 ng/mL and the “bound to plasma proteins” value [15] was 67.9–82.2%. The “inhibitor of OAT1” value [16, 28] was “not an inhibitor”, the “substrate of OAT1” value [16] was “not a substrate” and the metabolizing enzyme [17] was “primarily metabolized by cytochrome P450 (CYP) 3A4”. The “inhibitor of P-gp” value [18, 28] was “not an inhibitor”, the “substrate of P-gp” value [18] was “substrate” and the “IC50 estimate relative to mean maximum unbound MMAE concentration” value ([19]; 100 μM vs 0.002 μM) was “approximately 50,000 fold”. The IC50 ([19]; read-out: half maximal inhibitory concentration, concentrations up to 100 μM) was greater than 100 µM, the “inhibitor or inducer of CYP3A” value [20] was “neither an inhibitor nor an inducer” and the “difference in exposure, lower in Asian patients” value [21] was less than 11%. The “geometric least square mean ratios of Cmax, AUC0–28d and Ctrough lower in Japanese than non-Japanese patients” value [21] was 2.7–11.6%, the “increase in AUC0–28d” value [22] was 37% and the “increase in Cmax” value [22] was 31%.
In the case of “Enfortumab vedotin: fully human anti–Nectin-4 IgG1 kappa monoclonal antibody conjugated to MMAE via a protease-cleavable maleimidocaproyl valine–citrulline linker”, the maximum tolerated dose ([23]; EV-101, 0.5–1.25 mg/kg) is reported as “not identified”, the “confirmed objective response rate [ORR]” value ([23]; EV-101, 1.25-mg/kg dose level) is reported as 42.9% and the mean clearance [6] is reported as 0.11 L/h. For the same compound, the clinical response ([24]; 0.6 mg/kg and 1.2 mg/kg every 3 weeks) was “clinical response was not observed”, the “median t½” value ([24]; 1.2 mg/kg intravenous dose) was 57.4 h and the “median t½” value ([24]; 0.6-mg/kg dose) was 39.6 h. For the same compound, the QT prolongation ([7]; EV-102, 1.0 or 1.25 mg/kg) was “No clinically meaningful QT prolongation was observed”, the “slope estimate, dQTcF vs concentration” value ([7]; EV-102, 1.0 or 1.25 mg/kg) was 0.539 ms/(μg/mL) and the Cmax geometric mean [7] was 20100 ng/mL. The “ORR (complete and partial responses)” value [25] was 55–64%, the “median OS” value [26] was 11.0–15.2 months and the “AUCd0–14” value ([12]; listed as ADC) was 34.7 µg·days/mL. The “patients with grade 3 or higher TRAEs” value ([27]; mild CYP3A inhibitors) was 51.1%, the “patients with serious TRAEs” value ([27]; mild CYP3A inhibitors) was 20.7% and the “patients with grade 3 or higher TRAEs” value ([27]; moderate CYP3A inhibitors) was 61.8%. For the same compound, the “patients with serious TRAEs” value ([27]; moderate CYP3A inhibitors) was 28.7%, the “patients with grade 3 or higher TRAEs” value ([27]; not receiving CYP3A inhibitors) was 41.5% and the “patients with serious TRAEs” value ([27]; not receiving CYP3A inhibitors) was 14.4%. The “patients with TRAE grade 3 or higher” value ([27]; not receiving P-gp inhibitors) was 33.3%, the “patients with serious TRAE” value ([27]; not receiving P-gp inhibitors) was 10.0% and the “patients with TRAE grade 3 or higher” value ([27]; receiving P-gp inhibitors) was 56.8%. The “patients with serious TRAE” value ([27]; receiving P-gp inhibitors) was 24.3%, the “difference in exposure, lower in Asian patients” value [21] was less than 11% and the “geometric least square mean ratios of Cmax, AUC0–28d and Ctrough lower in Japanese than non-Japanese patients” value [21] was 2.7–11.6%.
For “TAb: analyte: fully conjugated, partially conjugated, and unconjugated antibody after enfortumab vedotin administration”, the “geometric mean ratio (GMR) of accumulation” value ([12]; after repeat enfortumab vedotin dosing) was 1.1, the “AUCd0–14” value [12] was 98.1 µg·days/mL and the “average Ctrough, TAb relative to ADC” value ([12]; end of cycle 1) was “approximately 5.5 fold”.
